Results on 20 compounds are retold here after ChEMBL document CHEMBL4392839, “Syntheses and bioactivities of songorine derivatives as novel G protein-coupled receptor antagonists” (Bioorg Med Chem, 2019).

A short description of assay [1]: Antagonist activity at mouse GPCR by double antibody sandwich ELISA. In short, it runs like this: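 Double-antibody sandwich ELISA measuring mouse GPCR content, with a GPCR standard. Sample was mixed with diluted standard (37 ℃, 10 min), added to antibody-coated wells, then HRP conjugate was added (37 ℃, 30 min), followed by chromogens A and B and stop solution. OD450 was read within 5 min. Tested at 10 ng/L, 1 ng/mL, 0.1 μg/mL and 10 μg/mL, 30% DMSO in well. Percent inhibition versus no-inhibitor control (100%) from three independent experiments; IC50 from absorbance.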
(In general: An ELISA detects its analyte on a solid surface through an enzyme-linked reagent.)

The species entered for assay [2] is Mus musculus. Nature of the assay: Antagonist activity at mouse GPCR at 10 ng/L by double antibody sandwich ELISA relative to control.

As a reminder, the IC50 is the midpoint of a concentration-inhibition curve. High values mean weaker potency in that assay, low ones greater potency in that assay. For orientation: inhibition means how much of the control response was suppressed. Low readings indicate a weak effect, high ones a strong effect.

Turning to `C=C1[C@H]2C[C@@]3([C@@H]1S)[C@@H](CC2=S)[C@@]12[C@@H]4[C@@H]3C[C@@H]1[C@@](C)(CC[C@@H]2S)CN4CC`, the IC50 in assay [1] is more than 10 nM. In addition, in assay [2], the inhibition worked out at 39.3%.
As to `C=C1[C@H]2C[C@@]3([C@@H]1OC(=O)CCC)[C@@H](CC2=O)[C@@]12[C@@H]4[C@@H]3C[C@@H]1[C@@](C)(CC[C@@H]2O)CN4CC`, the IC50 in assay [1] amounted to 8.68 nM. For the same compound, in assay [2], the inhibition was determined as 49.8%.
For `C=C1[C@H]2C[C@@]3([C@@H]1OC(=O)CC)[C@@H](C/C2=N/OC(=O)CC)[C@@]12[C@@H]4[C@@H]3C[C@@H]1[C@@](C)(CC[C@@H]2O)CN4CC`, the IC50 in assay [1] is 3.65 nM. This compound also returned an inhibition in assay [2] of 50.3%.
In assay [1], `C=C1C(=O)[C@]23C[C@H]1C(=O)C[C@H]2[C@@]12C(=O)CC[C@@]4(C)CN(CC)[C@H]1[C@@H]3C[C@H]42` came in with an IC50 of more than 10 nM. The compound also yielded an inhibition in assay [2] of 34.6%.
In assay [1], `C=C1[C@H]2C[C@@]3([C@@H]1OC(C)=O)[C@@H](CC2=O)[C@@]12[C@@H](OC(C)=O)CC[C@@]4(C)CN(CC)[C@H]1[C@@H]3C[C@H]42` displayed an IC50 of 0.51 nM. This compound also came in with an inhibition in assay [2] of 65.2%.
Compound `C=C1[C@H]2C[C@@]3([C@@H]1O)[C@@H](C/C2=N/O)[C@@]12[C@@H]4[C@@H]3C[C@@H]1[C@@](C)(CC[C@@H]2O)CN4CC` showed an IC50 in assay [1] of 0.55 nM. The inhibition in assay [2] was found to be 73.3%.
For `C=C1[C@H]2C[C@@]3([C@@H]1OC(=O)CCC)[C@@H](CC2=O)[C@@]12[C@@H](OC(=O)CCC)CC[C@@]4(C)CN(CC)[C@H]1[C@@H]3C[C@H]42`, inhibition in assay [1] was half-maximal at 0.14 nM (IC50). In assay [2], this compound came in with an inhibition of 77.4%.
For `C=C1[C@H]2C[C@@]3([C@@H]1OC(=O)/C=C/c1ccccc1)[C@@H](CC2=O)[C@@]12[C@@H]4[C@@H]3C[C@@H]1[C@@](C)(CC[C@@H]2O)CN4CC` the same measures were 0.29 nM and 57.1%.
`C=C1[C@H]2C[C@@]3([C@@H]1OC(=O)CC)[C@@H](C/C2=N/OC(=O)CC)[C@@]12[C@@H](OC(=O)CC)CC[C@@]4(C)CN(CC)[C@H]1[C@@H]3C[C@H]42` returned an IC50 in assay [1] of more than 10 nM. Further, the inhibition in assay [2] stood at 36.4%.
The like results for `C=C1[C@H]2C[C@@]3([C@@H]1OC(=O)COCC)[C@@H](CC2=O)[C@@]12[C@@H](OC(=O)COCC)CC[C@@]4(C)CN(CC)[C@H]1[C@@H]3C[C@H]42` were, in that order, 5.91 nM and 55%.
For the compound `C=C1[C@H]2C[C@@]3([C@@H]1O)[C@@H](C[C@@H]2O)[C@@]12[C@@H]4[C@@H]3C[C@@H]1[C@@](C)(CC[C@@H]2O)CN4CC`, the 50% inhibitory concentration (IC50) in assay [1] is more than 10 nM. In assay [2], the inhibition is 39.4%.
Turning to `C=C1[C@H]2C[C@@]3([C@@H]1OC(=O)CC)[C@@H](CC2=O)[C@@]12[C@@H](OC(=O)CC)CC[C@@]4(C)CN(CC)[C@H]1[C@@H]3C[C@H]42`, the IC50 in assay [1] worked out at 0.59 nM. This compound gave an inhibition in assay [2] of 65.9%.
`C=C1[C@H]2C[C@@]3([C@@H]1O)[C@@H](CC2=O)[C@@]12[C@@H]4[C@@H]3C[C@@H]1[C@@](C)(CC[C@@H]2O)CN4CC` showed a concentration for half-maximal inhibition (IC50) in assay [1] of 3.21 nM. Also, the inhibition in assay [2] is 62.8%.
In assay [1], `CCN1C[C@]2(C)CC[C@H](O)[C@]34[C@@H]1[C@H](C[C@H]23)[C@@]12C[C@@H](C(=O)C[C@H]14)C(CO)(OC(=O)c1cccc(Cl)c1)[C@H]2O` (stereo not given in full) returned an IC50 of 0.23 nM. Moreover, the inhibition in assay [2] worked out at 68.7%.
On to `C=C1[C@H]2C[C@@]3([C@@H]1O)[C@@H](C/C2=N/NS(=O)(=O)c1ccc(C)cc1)[C@@]12[C@@H]4[C@@H]3C[C@@H]1[C@@](C)(CC[C@@H]2O)CN4CC`, for which, in assay [1], the half-maximal inhibitory concentration (IC50) was more than 10 nM. This compound came in with an inhibition in assay [2] of 37.7%.
In the case of `C=C1[C@H]2C[C@@]3([C@@H]1OC(=O)COC)[C@@H](CC2=O)[C@@]12[C@@H](OC(=O)COC)CC[C@@]4(C)CN(CC)[C@H]1[C@@H]3C[C@H]42`, in assay [1], inhibition was half-maximal at 0.08 nM (IC50). Also, in assay [2], the inhibition was 85.3%.
In turn, `C=C1[C@H]2C[C@@]3([C@@H]1OC(=O)c1ccccc1)[C@@H](CC2=O)[C@@]12[C@@H]4[C@@H]3C[C@@H]1[C@@](C)(CC[C@@H]2O)CN4CC` had an IC50 in assay [1] of 4.5 nM. In assay [2], the inhibition is 37.7%.
`C=C1C(=O)[C@]23C[C@H]1C(=O)C[C@H]2[C@@]12[C@@H]4[C@@H]3C[C@@H]1[C@@](C)(CC[C@@H]2O)CN4CC` showed an IC50 in assay [1] of 9.99 nM. Moreover, the inhibition in assay [2] is 54.6%.
The like results for `C=C1[C@H]2C[C@@]3([C@@H]1OC(C)=O)[C@@H](CC2=O)[C@@]12[C@@H]4[C@@H]3C[C@@H]1[C@@](C)(CC[C@@H]2O)CN4CC` were, in that order, 2.62 nM and 48.6%.
For the compound `C=C1[C@H]2C[C@@]3([C@@H]1O)[C@@H](C[C@H]2O)[C@@]12[C@@H]4[C@@H]3C[C@@H]1[C@@](C)(CC[C@@H]2O)CN4CC`, in assay [1], the IC50 was more than 10 nM. The compound further yielded an inhibition in assay [2] of 46.3%.
